Data: paper PMC7854449 (Advances in Therapy, 2020)

How the values were obtained:
[1] = cited from earlier work
[2] = Safety and tolerability: treatment-emergent adverse events; assay type: in vivo, healthy Chinese subjects; conditions: 13 weeks; for AEs leading to withdrawal, % (proportion of subjects) / AEs leading to withdrawal, E (number of events) / AEs leading to withdrawal, N (number of subjects) / AEs, % (proportion of subjects) / AEs, E (number of events) / AEs, N (number of subjects) / AEs, outcome not recovered/not resolved, % (proportion of subjects) / AEs, outcome not recovered/not resolved, E (number of events) / AEs, outcome not recovered/not resolved, N (number of subjects) / AEs, outcome recovered/resolved, % (proportion of subjects) / AEs, outcome recovered/resolved, E (number of events) / AEs, outcome recovered/resolved, N (number of subjects) / AEs, outcome recovering/resolving, % (proportion of subjects) / AEs, outcome recovering/resolving, E (number of events) / AEs, outcome recovering/resolving, N (number of subjects) / AEs, severity mild, % (proportion of subjects) / AEs, severity mild, E (number of events) / AEs, severity mild, N (number of subjects) / AEs, severity moderate, % (proportion of subjects) / AEs, severity moderate, E (number of events) / AEs, severity moderate, N (number of subjects) / AEs, severity severe, % (proportion of subjects) / AEs, severity severe, E (number of events) / AEs, severity severe, N (number of subjects) / Serious AEs, % (proportion of subjects) / Serious AEs, E (number of events) / Serious AEs, N (number of subjects): 12 subjects
Summary of the method: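 This was a single-centre, randomised trial in 36 healthy Chinese adults, 12 per arm, double-blind within dose level, with placebo arms pooled. Test compound or matching placebo was injected s.c. in the abdomen once weekly for 13 weeks, escalating every 4 weeks to 0.5 or 1.0 mg. Treatment-emergent AEs were untoward occurrences after the first dose and before the follow-up visit, counted as subjects and events.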

[3] = Multiple-dose pharmacokinetics of OW s.c. semaglutide, plasma, LC-MS/MS; assay type: in vivo, healthy Chinese subjects
Summary of the method: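 Healthy Chinese adults (18–55 y, BMI 20.0–24.9 kg/m2) got s.c. abdominal injections weekly for 13 weeks, starting at 0.25 mg and escalating every 4 weeks to 0.5 or 1.0 mg. Plasma was sampled frequently after the first and last doses, plus pre-dose in weeks 4, 8 and 11, and assayed by LC–MS/MS. Values below LLOQ were imputed. Non-compartmental linear trapezoidal AUC0–168 h used actual times. Ratios came from a log-scale linear model (dose group fixed) with 95% CI. Racc,DC = (AUCSS/last dose)/(AUCSD/0.25 mg).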

CC[C@H](C)[C@H](NC(=O)[C@H](Cc1ccccc1)NC(=O)[C@H](CCC(=O)O)NC(=O)[C@H](CCCCNC(=O)COCCOCCNC(=O)COCCOCCNC(=O)CC[C@H](NC(=O)CCCCCCCCCCCCCCCCC(=O)O)C(=O)O)NC(=O)[C@H](C)NC(=O)[C@H](C)NC(=O)[C@H](CCC(N)=O)NC(=O)CNC(=O)[C@H](CCC(=O)O)NC(=O)[C@H](CC(C)C)NC(=O)[C@H](Cc1ccc(O)cc1)NC(=O)[C@H](CO)NC(=O)[C@H](CO)NC(=O)[C@@H](NC(=O)[C@H](CC(=O)O)NC(=O)[C@H](CO)NC(=O)[C@@H](NC(=O)[C@H](Cc1ccccc1)NC(=O)[C@@H](NC(=O)CNC(=O)[C@H](CCC(=O)O)NC(=O)C(C)(C)NC(=O)[C@@H](N)Cc1cnc[nH]1)[C@@H](C)O)[C@@H](C)O)C(C)C)C(=O)N[C@@H](C)C(=O)N[C@@H](Cc1c[nH]c2ccccc12)C(=O)N[C@@H](CC(C)C)C(=O)N[C@H](C(=O)N[C@@H](CCCNC(=N)N)C(=O)NCC(=O)N[C@@H](CCCNC(=N)N)C(=O)NCC(=O)O)C(C)C [semaglutide, Semaglutide]
half-life (t½) [1]: ≈ 1 week | AEs leading to withdrawal, % (proportion of subjects) ([2]; OW s.c. 0.5 mg): 0% | AEs leading to withdrawal, E (number of events) ([2]; OW s.c. 0.5 mg): 0 | AEs leading to withdrawal, N (number of subjects) ([2]; OW s.c. 0.5 mg): 0 | AEs, % (proportion of subjects) ([2]; OW s.c. 0.5 mg): 83% | AEs, E (number of events) ([2]; OW s.c. 0.5 mg): 44 | AEs, N (number of subjects) ([2]; OW s.c. 0.5 mg): 10 | AEs, outcome not recovered/not resolved, % (proportion of subjects) ([2]; OW s.c. 0.5 mg): 0% | AEs, outcome not recovered/not resolved, E (number of events) ([2]; OW s.c. 0.5 mg): 0 | AEs, outcome not recovered/not resolved, N (number of subjects) ([2]; OW s.c. 0.5 mg): 0 | AEs, outcome recovered/resolved, % (proportion of subjects) ([2]; OW s.c. 0.5 mg): 83% | AEs, outcome recovered/resolved, E (number of events) ([2]; OW s.c. 0.5 mg): 44 | AEs, outcome recovered/resolved, N (number of subjects) ([2]; OW s.c. 0.5 mg): 10 | AEs, outcome recovering/resolving, % (proportion of subjects) ([2]; OW s.c. 0.5 mg): 0% | AEs, outcome recovering/resolving, E (number of events) ([2]; OW s.c. 0.5 mg): 0 | AEs, outcome recovering/resolving, N (number of subjects) ([2]; OW s.c. 0.5 mg): 0 | AEs, severity mild, % (proportion of subjects) ([2]; OW s.c. 0.5 mg): 83% | AEs, severity mild, E (number of events) ([2]; OW s.c. 0.5 mg): 44 | AEs, severity mild, N (number of subjects) ([2]; OW s.c. 0.5 mg): 10 | AEs, severity moderate, % (proportion of subjects) ([2]; OW s.c. 0.5 mg): 0% | AEs, severity moderate, E (number of events) ([2]; OW s.c. 0.5 mg): 0 | AEs, severity moderate, N (number of subjects) ([2]; OW s.c. 0.5 mg): 0 | AEs, severity severe, % (proportion of subjects) ([2]; OW s.c. 0.5 mg): 0% | AEs, severity severe, E (number of events) ([2]; OW s.c. 0.5 mg): 0 | AEs, severity severe, N (number of subjects) ([2]; OW s.c. 0.5 mg): 0 | Serious AEs, % (proportion of subjects) ([2]; OW s.c. 0.5 mg): 0% | Serious AEs, E (number of events) ([2]; OW s.c. 0.5 mg): 0 | Serious AEs, N (number of subjects) ([2]; OW s.c. 0.5 mg): 0 | AEs leading to withdrawal, % (proportion of subjects) ([2]; OW s.c. 1.0 mg): 0% | AEs leading to withdrawal, E (number of events) ([2]; OW s.c. 1.0 mg): 0 | AEs leading to withdrawal, N (number of subjects) ([2]; OW s.c. 1.0 mg): 0 | AEs, % (proportion of subjects) ([2]; OW s.c. 1.0 mg): 92% | AEs, E (number of events) ([2]; OW s.c. 1.0 mg): 58 | AEs, N (number of subjects) ([2]; OW s.c. 1.0 mg): 11 | AEs, outcome not recovered/not resolved, % (proportion of subjects) ([2]; OW s.c. 1.0 mg): 0% | AEs, outcome not recovered/not resolved, E (number of events) ([2]; OW s.c. 1.0 mg): 0 | AEs, outcome not recovered/not resolved, N (number of subjects) ([2]; OW s.c. 1.0 mg): 0 | AEs, outcome recovered/resolved, % (proportion of subjects) ([2]; OW s.c. 1.0 mg): 92% | AEs, outcome recovered/resolved, E (number of events) ([2]; OW s.c. 1.0 mg): 57 | AEs, outcome recovered/resolved, N (number of subjects) ([2]; OW s.c. 1.0 mg): 11 | AEs, outcome recovering/resolving, % (proportion of subjects) ([2]; OW s.c. 1.0 mg): 8% | AEs, outcome recovering/resolving, E (number of events) ([2]; OW s.c. 1.0 mg): 1 | AEs, outcome recovering/resolving, N (number of subjects) ([2]; OW s.c. 1.0 mg): 1 | AEs, severity mild, % (proportion of subjects) ([2]; OW s.c. 1.0 mg): 92% | AEs, severity mild, E (number of events) ([2]; OW s.c. 1.0 mg): 57 | AEs, severity mild, N (number of subjects) ([2]; OW s.c. 1.0 mg): 11 | AEs, severity moderate, % (proportion of subjects) ([2]; OW s.c. 1.0 mg): 8% | AEs, severity moderate, E (number of events) ([2]; OW s.c. 1.0 mg): 1 | AEs, severity moderate, N (number of subjects) ([2]; OW s.c. 1.0 mg): 1 | AEs, severity severe, % (proportion of subjects) ([2]; OW s.c. 1.0 mg): 0% | AEs, severity severe, E (number of events) ([2]; OW s.c. 1.0 mg): 0 | AEs, severity severe, N (number of subjects) ([2]; OW s.c. 1.0 mg): 0 | Serious AEs, % (proportion of subjects) ([2]; OW s.c. 1.0 mg): 0% | Serious AEs, E (number of events) ([2]; OW s.c. 1.0 mg): 0 | Serious AEs, N (number of subjects) ([2]; OW s.c. 1.0 mg): 0 | severity of gastrointestinal adverse events ([2]; OW s.c. 0.5 and 1.0 mg, none led to treatment discontinuation): mild | deaths ([2]; whole trial, OW s.c. 0.5 and 1.0 mg): no deaths | Racc,DC (dose-corrected accumulation ratio) ([3]; OW s.c. dosing, both dose groups): approximately 2 | treatment ratio (1.0 mg/0.5 mg) for Cmax,SS ([3]; [95% CI], dose proportionality): 1.94 [1.74; 2.16] | treatment ratio (1.0 mg/0.5 mg) for AUC0–168 h,SS ([3]; linear normal model on log-transformed values, [95% CI], dose proportionality): 1.99 [1.78; 2.23]
